Reference: ChEMBL document CHEMBL3588757, “Structure-based design, synthesis and biological testing of piperazine-linked bis-epipodophyllotoxin etoposide analogs” (Bioorg Med Chem, 2015)

How the values were obtained:
Type in all cases: functional
HCT-116 [1] = experiment: Cytotoxicity against human HCT116 cells assessed as cell growth at 50 uM by SRB assay; details: read-out: Activity
Procedure, shortened: (§1)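 Measured in the NCI-60 human tumour cell line panel using five-dose testing. Growth was recorded at each dose for each cell line, and a GI50 was derived for each line.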

LOX IMVI = experiment: Cytotoxicity against human LOXIMVI cells assessed as cell growth at 50 uM by SRB assay; details: read-out: Activity
DU-145 = experiment: Cytotoxicity against human DU145 cells assessed as cell growth at 50 uM by SRB assay; details: read-out: Activity; procedure, shortened: as §1
NCI-H226 [2] = experiment: Cytotoxicity against human NCI-H226 cells by SRB assay
Procedure, shortened: (§2)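 NCI-60 panel screen; 5-dose testing giving GI50 per cell line, plus a single 10 µM one-dose test. Method details not given beyond the NCI screen.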

NCI-H23 [3] = experiment: Cytotoxicity against human NCI-H23 cells by SRB assay; procedure, shortened: as §2
NCI-H522 [4] = experiment: Cytotoxicity against human NCI-H522 cells by SRB assay; procedure, shortened: as §2
M14 [5] = experiment: Cytotoxicity against human M14 cells by SRB assay; procedure, shortened: as §2
OVCAR-8 [6] = experiment: Cytotoxicity against human OVCAR8 cells by SRB assay; procedure, shortened: as §2
[7] = Cytotoxicity against human NCI-ADR-RES cells by SRB assay; procedure, shortened: as §2
TK-10 = experiment: Cytotoxicity against human TK10 cells by SRB assay; procedure, shortened: as §2
UO-31 = experiment: Cytotoxicity against human UO31 cells by SRB assay; procedure, shortened: as §2
T47D = experiment: Cytotoxicity against human T47D cells by SRB assay; procedure, shortened: as §2
CCRF-CEM = experiment: Cytotoxicity against human CCRF-CEM cells assessed as cell growth at 0.005 uM by SRB assay; details: read-out: Activity
HL-60(TB) = experiment: Cytotoxicity against human HL-60(TB) cells assessed as cell growth at 0.005 uM by SRB assay; details: read-out: Activity; procedure, shortened: as §1
MOLT-4 = experiment: Cytotoxicity against human MOLT4 cells assessed as cell growth at 0.005 uM by SRB assay; details: read-out: Activity
COLO 205 = experiment: Cytotoxicity against human COLO205 cells assessed as cell growth at 0.005 uM by SRB assay; details: read-out: Activity
HCT-15 [8] = experiment: Cytotoxicity against human HCT15 cells assessed as cell growth at 0.005 uM by SRB assay; details: read-out: Activity; procedure, shortened: as §1
U-251 = experiment: Cytotoxicity against human U251 cells assessed as cell growth at 0.005 uM by SRB assay; details: read-out: Activity
M14 [9] = experiment: Cytotoxicity against human M14 cells assessed as cell growth at 0.005 uM by SRB assay; details: read-out: Activity
OVCAR-8 [10] = experiment: Cytotoxicity against human OVCAR8 cells assessed as cell growth at 0.005 uM by SRB assay; details: read-out: Activity
SN12C = experiment: Cytotoxicity against human SN12C cells assessed as cell growth at 0.005 uM by SRB assay; details: read-out: Activity
[11] = Cytotoxicity against human Hs578T cells assessed as cell growth at 0.005 uM by SRB assay; details: Hs-578T, read-out: Activity; procedure, shortened: as §1
NCI-H522 [12] = experiment: Cytotoxicity against human NCI-H522 cells assessed as cell growth at 0.05 uM by SRB assay; details: read-out: Activity
HCT-15 [13] = experiment: Cytotoxicity against human HCT15 cells assessed as cell growth at 0.05 uM by SRB assay; details: read-out: Activity; procedure, shortened: as §1
M14 [14] = experiment: Cytotoxicity against human M14 cells assessed as cell growth at 0.05 uM by SRB assay; details: read-out: Activity
HCC 2998 [15] = experiment: Cytotoxicity against human HCC2998 cells assessed as cell growth at 0.5 uM by SRB assay; details: read-out: Activity; procedure, shortened: as §1
HCT-116 [16] = experiment: Cytotoxicity against human HCT116 cells assessed as cell growth at 0.5 uM by SRB assay; details: read-out: Activity; procedure, shortened: as §1
SF-539 = experiment: Cytotoxicity against human SF539 cells assessed as cell growth at 0.5 uM by SRB assay; details: read-out: Activity
SNB-75 = experiment: Cytotoxicity against human SNB75 cells assessed as cell growth at 0.5 uM by SRB assay; details: read-out: Activity
UACC-257 = experiment: Cytotoxicity against human UACC257 cells assessed as cell growth at 0.5 uM by SRB assay; details: read-out: Activity
IGROV-1 = experiment: Cytotoxicity against human IGROV1 cells assessed as cell growth at 0.5 uM by SRB assay; details: read-out: Activity; procedure, shortened: as §1
MCF7 = experiment: Cytotoxicity against human MCF7 cells assessed as cell growth at 0.5 uM by SRB assay; details: read-out: Activity
NCI-H226 [17] = experiment: Cytotoxicity against human NCI-H226 cells assessed as cell growth at 5 uM by SRB assay; details: read-out: Activity
NCI-H322M = experiment: Cytotoxicity against human NCI-H322M cells assessed as cell growth at 5 uM by SRB assay; details: read-out: Activity
HCC 2998 [18] = experiment: Cytotoxicity against human HCC2998 cells assessed as cell growth at 5 uM by SRB assay; details: read-out: Activity; procedure, shortened: as §1
HCT-15 [19] = experiment: Cytotoxicity against human HCT15 cells assessed as cell growth at 5 uM by SRB assay; details: read-out: Activity; procedure, shortened: as §1
SF-295 = experiment: Cytotoxicity against human SF295 cells assessed as cell growth at 5 uM by SRB assay; details: read-out: Activity
CAKI-1 = experiment: Cytotoxicity against human Caki1 cells assessed as cell growth at 5 uM by SRB assay; details: read-out: Activity
RPMI-8226 = experiment: Cytotoxicity against human RPMI8226 cells assessed as cell growth at 50 uM by SRB assay; details: read-out: Activity
NCI-H23 [20] = experiment: Cytotoxicity against human NCI-H23 cells assessed as cell growth at 50 uM by SRB assay; details: read-out: Activity
[21] = read-out: LC50 (the source's name)
[22] = read-out: pLC50 (the source's name) (converted)

COc1cc([C@@H]2c3cc4c(cc3[C@@H](NC(=O)CN3CCN(CCCCCCN5CCN(CC(=O)N[C@@H]6c7cc8c(cc7[C@@H](c7cc(OC)c(O)c(OC)c7)[C@H]7C(=O)OC[C@@H]76)OCO8)CC5)CC3)[C@H]3COC(=O)[C@H]23)OCO4)cc(OC)c1O
growth at 50 µM (HCT-116 [1]): 2%
growth at 50 µM (LOX IMVI): -8%
growth at 50 µM (DU-145): 7%
GI50 (NCI-H226 [2]; read-out: GI50): 5.42 µM
CC50 (NCI-H226 [2]; [21]): > 50 µM
TGI (NCI-H226 [2]; read-out: TGI): 46.8 µM
GI50 (NCI-H226 [2]; read-out: pGI50 (converted)): 5.37 µM
CC50 (NCI-H226 [2]; [22]): > 50.1 µM
TGI (NCI-H226 [2]; read-out: pTGI (converted)): 46.8 µM
GI50 (NCI-H23 [3]; read-out: GI50): 3.82 µM
CC50 (NCI-H23 [3]; [21]): > 50 µM
TGI (NCI-H23 [3]; read-out: TGI): 38.6 µM
GI50 (NCI-H23 [3]; read-out: pGI50 (converted)): 3.8 µM
CC50 (NCI-H23 [3]; [22]): > 50.1 µM
TGI (NCI-H23 [3]; read-out: pTGI (converted)): 38.9 µM
GI50 (NCI-H522 [4]; read-out: GI50): 5.13 µM
CC50 (NCI-H522 [4]; [21]): > 50 µM
TGI (NCI-H522 [4]; read-out: TGI): 28.8 µM
GI50 (NCI-H522 [4]; read-out: pGI50 (converted)): 5.13 µM
CC50 (NCI-H522 [4]; [22]): > 50.1 µM
TGI (NCI-H522 [4]; read-out: pTGI (converted)): 28.8 µM
GI50 (M14 [5]; read-out: GI50): 2.31 µM
CC50 (M14 [5]; [21]): > 50 µM
TGI (M14 [5]; read-out: TGI): 22.1 µM
GI50 (M14 [5]; read-out: pGI50 (converted)): 2.29 µM
CC50 (M14 [5]; [22]): > 50.1 µM
TGI (M14 [5]; read-out: pTGI (converted)): 21.9 µM
GI50 (OVCAR-8 [6]; read-out: GI50): 35.7 µM
CC50 (OVCAR-8 [6]; [21]): > 50 µM
TGI (OVCAR-8 [6]; read-out: TGI): > 50 µM
GI50 (OVCAR-8 [6]; read-out: pGI50 (converted)): 35.5 µM
CC50 (OVCAR-8 [6]; [22]): > 50.1 µM
TGI (OVCAR-8 [6]; read-out: pTGI (converted)): > 50.1 µM
GI50 ([7]; read-out: GI50): > 50 µM
CC50 [7, 21]: > 50 µM
TGI ([7]; read-out: TGI): > 50 µM
GI50 ([7]; read-out: pGI50 (converted)): > 50.1 µM
CC50 [7, 22]: > 50.1 µM
TGI ([7]; read-out: pTGI): > 50.1 µM
GI50 (TK-10; read-out: GI50): > 50 µM
CC50 (TK-10; [21]): > 50 µM
TGI (TK-10; read-out: TGI): > 50 µM
GI50 (TK-10; read-out: pGI50 (converted)): > 50.1 µM
CC50 (TK-10; [22]): > 50.1 µM
TGI (TK-10; read-out: pTGI (converted)): > 50.1 µM
GI50 (UO-31; read-out: GI50): > 50 µM
CC50 (UO-31; [21]): > 50 µM
TGI (UO-31; read-out: TGI): > 50 µM
GI50 (UO-31; read-out: pGI50 (converted)): > 50.1 µM
CC50 (UO-31; [22]): > 50.1 µM
TGI (UO-31; read-out: pTGI (converted)): > 50.1 µM
GI50 (T47D; read-out: GI50): 2.01 µM
CC50 (T47D; [21]): > 50 µM
TGI (T47D; read-out: TGI): > 50 µM
GI50 (T47D; read-out: pGI50 (converted)): 2 µM
CC50 (T47D; [22]): > 50.1 µM
TGI (T47D; read-out: pTGI (converted)): > 50.1 µM
growth at 0.005 µM (CCRF-CEM): 102%
growth at 0.005 µM (HL-60(TB)): 120%
growth at 0.005 µM (MOLT-4): 108%
growth at 0.005 µM (COLO 205): 101%
growth at 0.005 µM (HCT-15 [8]): 90%
growth at 0.005 µM (U-251): 102%
growth at 0.005 µM (M14 [9]): 89%
growth at 0.005 µM (OVCAR-8 [10]): 110%
growth at 0.005 µM (SN12C): 96%
growth at 0.005 µM [11]: 95%
growth at 0.05 µM (NCI-H522 [12]): 99%
growth at 0.05 µM (HCT-15 [13]): 93%
growth at 0.05 µM (M14 [14]): 94%
growth at 0.5 µM (HCC 2998 [15]): 82%
growth at 0.5 µM (HCT-116 [16]): 60%
growth at 0.5 µM (SF-539): 71%
growth at 0.5 µM (SNB-75): 61%
growth at 0.5 µM (UACC-257): 108%
growth at 0.5 µM (IGROV-1): 89%
growth at 0.5 µM (MCF7): 31%
growth at 5 µM (NCI-H226 [17]): 52%
growth at 5 µM (NCI-H322M): 99%
growth at 5 µM (HCC 2998 [18]): 73%
growth at 5 µM (HCT-15 [19]): 82%
growth at 5 µM (SF-295): 50%
growth at 5 µM (CAKI-1): 80%
growth at 50 µM (RPMI-8226): -13%
growth at 50 µM (NCI-H23 [20]): -6%
